pIC50: −log10 of the molar value. Calls of active or inactive are those of the source. No cut-off for these calls is given here.
Assays:
HCT-116 [1] = assay: Cytotoxicity against human HCT116 cells after 72 hrs by trypan blue viable cell count; details: HCT-116, 72 h
HCT-116 [2] = assay: Effect on micronucleation in human HCT116 up to 50 uM; format: functional, cell-based
How it was run: (§1)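 Cell-based screen for disruption of interphase and mitotic microtubules, tested at concentrations up to 50 µM; scored for microtubule density, bundling, circular mitotic spindles, micronucleation and other nuclear changes.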

HCT-116 [3] = assay: Increase in microtubule density in human HCT116 up to 50 uM; format: functional, cell-based
How it was run: as §1

HCT-116 [4] = assay: Formation of circular mitotic spindles in human HCT116 up to 50 uM; format: functional, cell-based
How it was run: as §1

MDA-MB-435 = assay: Cytotoxicity against human MDA-MB-435 cells after 48 hrs by SRB assay; details: MDA-MB-435, 48 h
L1210 [5] = assay: Cytotoxicity against mouse L1210 cells at 100 ug/disk by disk diffusion method; format: functional
How it was run: (§2)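 Soft agar colony formation assay with compound applied by disk diffusion; cell lines: murine L1210 leukemia and C38 colon, human HCT-116 colon, H-125 lung, CEM leukemia, normal hematopoietic CFU-GM. Differential cytotoxicity given as zone-unit differential between a solid tumor line and leukemia (ΔSL) or normal cells (ΔSN).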

MC-38 [6] = assay: Cytotoxicity against mouse C38 cells at 100 ug/disk by disk diffusion method; format: functional
How it was run: as §2

[7] = Cytotoxicity against human H116 cells at 100 ug/disk by disk diffusion method; format: functional
How it was run: as §2

[8] = Cytotoxicity against human H125 cells at 100 ug/disk by disk diffusion method; format: functional
How it was run: as §2

MC-38 [9] = assay: Cytotoxicity against mouse C38 cells at 30 ug/disk by disk diffusion method; format: functional
How it was run: as §2

[10] = Cytotoxicity against human H125 cells at 30 ug/disk by disk diffusion method; format: functional
How it was run: as §2

[11] = Cytotoxicity against human H116 cells at 30 ug/disk by disk diffusion method; format: functional
How it was run: as §2

L1210 [12] = assay: Cytotoxicity against mouse L1210 cells at 30 ug/disk by disk diffusion method; format: functional
How it was run: as §2

[13] = Cytotoxicity against human CFU-GM cells at 30 ug/disk by disk diffusion method; format: cell-based
How it was run: as §2

[14] = Drug level in HCT116 bearing SCID mice plasma at 25 mg/kg, iv after 1 min; format: ADME, organism-based; parameters: dose 25 mg/kg, route intravenous; details: mouse
How it was run: (§3)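 SCID mice bearing subcutaneous HCT-116 tumors (~100 mg) got a single iv dose of 0.5 mg/mouse (25 mg/kg) in 0.25 mL. Vehicle: 10 mg/mL DMSO stock mixed 1:1 with cremophor/propylene glycol (60:40), then diluted 20-fold in saline. Plasma was taken from individual mice at 1, 15, 30 min and 1, 2, 6, 24 h. Drug was extracted by solid-phase extraction and measured by C18 HPLC with UV detection at 218 nm.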

HCT-116 [15] = assay: Increase in microtubule density in human HCT116 cells at 20 uM; format: functional, cell-based
L1210 [16] = assay: Cytotoxicity against mouse L1210 cells at 9 ug/disk by disk diffusion method; format: functional
How it was run: (§4)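 Disk diffusion soft agar colony formation assay using solid tumor lines (murine colon C38, human colon HCT-116, human lung H125), leukemia lines (murine L1210, human CEM) and normal CFU-GM cells. Results are inhibition zones in zone units. Differential cytotoxicity is the zone difference between solid tumor and leukemia cells (ΔSL) or normal cells (ΔSN).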

HCT-116 [17] = assay: Antitumor activity against HCT116 bearig SCID mouse assessed as tumor weight at 25 mg/kg, iv after 24 hrs; format: functional, Homo sapiens
HCT-116 [18] = assay: Formation of thick bundles of microtubule stabilization in human HCT116 cells at 2 to 20 uM; format: functional, cell-based
HCT-116 [19] = assay: Formation of thick bundles of microtubule stabilization in human HCT116 cells at 20 uM; format: functional, cell-based
[20] = Cytotoxicity against human H125 cells at 9 ug/disk by disk diffusion method; format: functional
How it was run: as §4

CCRF-CEM [21] = assay: Cytotoxicity against human CEM cells at 36 ug/disk by disk diffusion method; format: functional
How it was run: as §4

[22] = Cytotoxicity against human H116 cells at 9 ug/disk by disk diffusion method; format: functional
How it was run: as §4

HCT-116 [23] = assay: Antitumor activity against HCT116 bearing SCID mice at 12.5 mg/kg bolus iv after 9 days relative to control; format: functional, Homo sapiens
How it was run: (§5)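 SCID mice were implanted subcutaneously with 10^6 HCT-116 cells and pooled, 5 per group. Dosing started 3 days after inoculation: daily iv tail-vein bolus for 5 days, 0.25 mL of 1 or 2 mg/mL (about 12.5 or 25 mg/kg/day) in DMSO/cremophor/propylene glycol/saline vehicle. Tumor weight and body weight were followed to day 30, and %T/C was calculated versus untreated controls.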

HCT-116 [24] = assay: Antitumor activity against HCT116 bearig SCID mouse assessed as tumor weight at 25 mg/kg, iv after 30 mins; format: functional, Homo sapiens
HCT-116 [25] = assay: Abnormal circular mitotic spindles formation in human HCT116 cells at 2 to 20 uM; format: functional, cell-based
HCT-116 [26] = assay: Cytotoxicity against human HCT116 cells assessed as cell kill at 10 ng/mL after 24 hrs; format: functional
How it was run: (§6)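 Clonogenic assay. HCT-116 cells were seeded at 200 to 20 000 per 60 mm dish in RPMI + 10% FBS, then given drug at 1 mg/mL and 10-fold dilutions. Exposure was 2 h or 24 h followed by drug-free medium, or continuous. Dishes were incubated 7 days and stained with methylene blue; colonies of ≥50 cells were counted and normalized to untreated control. Experiments were repeated to span 100–0.1% survival.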

HCT-116 [27] = assay: Survival of human HCT116 cells at 5 ng/mL after 168 hrs; format: functional; details: HCT-116, 168 h, read-out: Survival
How it was run: as §6

MC-38 [28] = assay: Cytotoxicity against mouse C38 cells at 36 ug/disk by disk diffusion method; format: functional
How it was run: as §4

[29] = Drug level in HCT116 bearing SCID mice plasma at 25 mg/kg, iv after 2 hrs; format: ADME, organism-based; parameters: dose 25 mg/kg, route intravenous; details: mouse
How it was run: as §3

HCT-116 [30] = assay: Antitumor activity against HCT116 bearing SCID mice at 25 mg/kg bolus iv after 11 days relative to control; format: functional, Homo sapiens
How it was run: as §5

[31] = Cytotoxicity against human CFU-GM cells at 9 ug/disk by disk diffusion method; format: cell-based
How it was run: as §4

[32] = Drug level in HCT116 bearing SCID mice plasma at 25 mg/kg, iv after 24 hrs; format: ADME, organism-based; parameters: dose 25 mg/kg, route intravenous; details: mouse
How it was run: as §3

HCT-116 [33] = assay: Cytotoxicity against human HCT116 cells assessed as cell kill at 1.2 ng/mL after 168 hrs; format: functional
How it was run: as §6

[34] = Cytotoxicity against human H125 cells at 40 ug/disk by disk diffusion method; format: functional
How it was run: as §2

L1210 [35] = assay: Cytotoxicity against mouse L1210 cells at 40 ug/disk by disk diffusion method; format: functional
How it was run: as §2

MC-38 [36] = assay: Cytotoxicity against mouse C38 cells at 40 ug/disk by disk diffusion method; format: functional
How it was run: as §2

[37] = Cytotoxicity against human H116 cells at 40 ug/disk by disk diffusion method; format: functional
How it was run: as §2

[38] = Cytotoxicity against human H116 cells at 60 ug/disk by disk diffusion method; format: functional
How it was run: as §4

MC-38 [39] = assay: Cytotoxicity against mouse C38 cells at 60 ug/disk by disk diffusion method; format: functional
How it was run: as §4

L1210 [40] = assay: Cytotoxicity against mouse L1210 cells at 60 ug/disk by disk diffusion method; format: functional
How it was run: as §4

[41] = Cytotoxicity against human H125 cells at 60 ug/disk by disk diffusion method; format: functional
How it was run: as §4

CCRF-CEM [42] = assay: Cytotoxicity against human CEM cells at 40 ug/disk by disk diffusion method; format: functional
How it was run: as §2

[43] = Cytotoxicity against human CFU-GM cells at 40 ug/disk by disk diffusion method; format: cell-based
How it was run: as §2

| SMILES | pIC50 (HCT-116 [1]) | Activity (HCT-116 [2]) | Activity (HCT-116 [3]) | Activity (HCT-116 [4]) | pIC50 (MDA-MB-435) | Activity (MC-38 [9]) [Zone units] | Activity [10] [Zone units] | Activity [11] [Zone units] | Activity (L1210 [12]) [Zone units] | other results |
| --- | --- | --- | --- | --- | --- | --- | --- | --- | --- | --- |
| C=C1C[C@H](C)C[C@@H]2CC=C[C@@H](C/C=C\C(=O)O[C@H]3C[C@@H](O[C@H]3/C=C/[C@@H]3CC(C)=CC(=O)O3)[C@@H](O)[C@@H](O)C1)O2 [FIIJIANOLIDE D] | 5.72 | inactive | inactive | inactive | 4.67 | – | – | – | – | Activity (L1210 [5]): 0 Zone units; Activity (MC-38 [6]): 150 Zone units; Activity [7]: 0 Zone units; Activity [8]: 0 Zone units |
| C=C1C[C@H](C)C[C@@H]2CC=C[C@@H](C/C=C\C(=O)O[C@H]3C[C@@H](O[C@H]3/C=C/[C@@H]3CC(C)=CC(O)O3)[C@@H](O)[C@@H](O)C1)O2 (stereo not given in full) [FIJIANOLIDE I] | < 4.30 | inactive | inactive | inactive | < 4.30 | 50 | 0 | 0 | 0 | – |
| C=C1C[C@H](C)C[C@@H]2CC=C[C@@H](C/C=C\C(=O)O[C@H]([C@@H](O)/C=C/[C@@H]3C[C@@]4(C)O[C@H]4[C@@H](O)O3)C[C@@H]3O[C@H]3[C@@H](O)C1)O2 [FIJIANOLIDE G] | 4.85 | Active | Active | Active | 5.04 | 350 | 200 | 200 | 150 | Activity [13]: 100 Zone units |
| C=C1C[C@H](C)C[C@@H]2CC=C[C@@H](C/C=C\C(=O)O[C@H]([C@@H](O)/C=C/[C@@H]3CC(C)=CCO3)C[C@@H]3O[C@H]3[C@@H](O)C1)O2 [FIJIANOLIDE B] | 8.52 | – | – | – | 8.15 | – | – | – | – | concentration at 1 min [14]: 160 µg/mL; Activity (HCT-116 [15]): Active; Activity (L1210 [16]): 500 Zone units; Activity (HCT-116 [17]): 2.8 µg/mg; Activity (HCT-116 [18]): Active; Activity (HCT-116 [19]): inactive; Activity [20]: 250 Zone units; Activity (CCRF-CEM [21]): >1000 Zone units; Activity [22]: 700 Zone units; Activity (HCT-116 [23]): 80%; Activity (HCT-116 [24]): 4.7 µg/mg; Activity (HCT-116 [25]): Active; Activity (HCT-116 [26]): 90%; viability at 0.005 µg/mL (HCT-116 [27]): 0.01%; Activity (MC-38 [28]): 800 Zone units; concentration at 2 h [29]: 1 µg/mL; Activity (HCT-116 [30]): 11%; Activity [31]: 550 Zone units; concentration at 24 h [32]: 200 µg/mL; Activity (HCT-116 [33]): 90% |
| C=C1C[C@H](C)C[C@@H]2CC=C[C@@H](C/C=C\C(=O)O[C@H]3C[C@@H](O[C@H]3/C=C/[C@@H]3CC(C)=CC(OC)O3)[C@@H](O)[C@@H](O)C1)O2 (stereo not given in full) [FIJIANOLIDE H] | < 4.30 | inactive | inactive | inactive | < 4.30 | – | – | – | – | Activity [34]: 0 Zone units; Activity (L1210 [35]): 0 Zone units; Activity (MC-38 [36]): 150 Zone units; Activity [37]: 0 Zone units |
| C=C1C[C@H](C)C[C@@H]2CC=C[C@@H](C/C=C\C(=O)O[C@H]3C[C@@H](O[C@H]3/C=C/[C@@H]3C[C@@]4(C)O[C@H]4[C@@H](O)O3)[C@@H](O)[C@@H](O)C1)O2 [FIJIANOLIDE F] | < 4.30 | inactive | inactive | inactive | < 4.30 | – | – | – | – | Activity [38]: 50 Zone units; Activity (MC-38 [39]): 0 Zone units; Activity (L1210 [40]): 150 Zone units; Activity [41]: 100 Zone units |
| C=C1C[C@H](C)C[C@@H]2CC=C[C@@H](C/C=C\C(=O)OC([C@@H](O)/C=C/[C@@H]3CC(C)=CC(=O)O3)C[C@@H]3O[C@H]3[C@@H](O)C1)O2 (stereo not given in full) [FIJIANOLIDE E] | 6.15 | Active | Active | Active | 5.89 | – | – | – | – | Activity (CCRF-CEM [42]): 550 Zone units; Activity [34]: 400 Zone units; Activity [43]: 500 Zone units; Activity (L1210 [35]): 350 Zone units; Activity (MC-38 [36]): 400 Zone units; Activity [37]: 500 Zone units |
| C=C1C[C@H](C)C[C@@H]2CC=C[C@@H](C/C=C\C(=O)O[C@H]3C[C@@H](O[C@H]3/C=C/[C@@H]3CC(C)=CCO3)[C@@H](O)[C@@H](O)C1)O2 [FIJIANOLIDE A] | 5.01 | – | – | – | 4.69 | 0 | 50 | 100 | 150 | – |
